Experimental data published in ChEMBL document CHEMBL1133180 (2000).

Experiments:
Mus musculus [1] = organism: Mus musculus; assay: Latency time on 2nd (post-treatment) day of mouse passive-avoidance test.; assay type: functional
In short: (§1)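 Mouse light/dark step-through test with a pitfall floor: entering the dark room drops the mouse 40 cm into 10 °C water. Latencies in s are taken at training and at retention 24 h later, capped at 120 s. Mice not entering within 60 s are excluded. Dosing is sc 20 min before training, in saline or DMSO/H2O vehicle.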

Mus musculus [2] = organism: Mus musculus; assay: Latency time on 1st day of mouse passive-avoidance test.; also: test concentration or dose not given here; assay type: functional
In short: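 Mouse light/dark step-through test with a pitfall floor: entering the dark room drops the mouse 40 cm into 10 °C water. Mice not entering within 60 s are excluded. Dosing is sc 20 min before training, in saline or DMSO/H2O vehicle.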

Mus musculus [3] = organism: Mus musculus; assay: Change in the latency time on day 1 to that of day 2; assay type: functional; in short: as §1
Mus musculus [4] = assay: Minimal effective s.c. dose to reverse Scopolamine induced amnesia in mouse passive-avoidance test.
Mus musculus [5] = assay: Minimal effective dose to reverse Scopolamine induced amnesia, when given ip in mouse passive avoidance test; assay type: functional
In short: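 Mouse passive avoidance (light/dark box) with a pitfall floor: entering the dark room drops the mouse 40 cm into 10 °C water. Test drugs were given in a 1-to-10 dilution series 20 min before training. […] Retention was tested at 24 h, with a 120 s maximum. Mice not entering within 60 s at training were excluded. The read-out is the retention minus training latency (s).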

Mus musculus [6] = assay: Minimal effective dose to reverse Scopolamine induced amnesia, when given sc in mouse passive avoidance test; Dose limited by solubility problems; assay type: functional

SMILES	Latency time (Mus musculus [1])	Latency time (Mus musculus [2])	Delta latency time (Mus musculus [3])	Dose (Mus musculus [4])	Dose (Mus musculus [5])	Dose (Mus musculus [6])
O=C1CC[C@@H]2CN(S(=O)(=O)c3ccc(F)cc3)CCN12	104.4 s	19.7 s	93.8 s	0.001 mg/kg		
O=C1CC[C@@H]2CN(Cc3ccc(F)cc3)CCN12				>10 mg/kg		
O=C(c1ccc(F)cc1)N1CCN2C(=O)CC[C@@H]2C1	88.9 s	11.7 s	77.2 s	10 mg/kg		
Cc1ccc(C(=O)N2CCN3C(=O)CC[C@@H]3C2)cc1	100.1 s	15.6 s	84.5 s	1 mg/kg		
O=C1CC[C@@H]2CN(S(=O)(=O)c3ccc([N+](=O)[O-])cc3)CCN12	89.2 s	13.8 s	75.4 s	10 mg/kg		
Cc1ccc(S(=O)(=O)N2CCN3C(=O)CC[C@@H]3C2)cc1	95.6 s	15.1 s	80.5 s	1 mg/kg		
NC(=O)CN1CCCC1=O	108.8 s	17.6 s	91.2 s		30 mg/kg	
COc1ccc(C(=O)N2CCN3C(=O)CC[C@@H]3C2)cc1						>1 mg/kg
O=C(c1ccc(Cl)cc1)N1CCN2C(=O)CC[C@@H]2C1	103.7 s	18.3 s	85.4 s	10 mg/kg		
O=C(c1ccc([N+](=O)[O-])cc1)N1CCN2C(=O)CC[C@@H]2C1	96.2 s	18 s	78.2 s	10 mg/kg		
O=C1CC[C@@H]2CN(S(=O)(=O)c3ccc(Cl)cc3)CCN12						>0.1 mg/kg
O=C1CC[C@@H]2CN(Cc3ccccc3)CCN12	77.4 s	14.2 s	63.2 s	1 mg/kg		
COc1ccc(S(=O)(=O)N2CCN3C(=O)CC[C@@H]3C2)cc1	118.3 s	14.8 s	103.5 s	0.1 mg/kg		
O=C1CC[C@@H]2CN(S(=O)(=O)c3ccccc3)CCN12						>10 mg/kg
O=C(c1ccccc1)N1CCN2C(=O)CC[C@@H]2C1	102 s	16.8 s	85.2 s	1 mg/kg		
C[C@@H]1C[C@@H]2CN(C(=O)c3ccccc3)CCN2C1=O (relative stereo)	83.5 s	17.7 s	65.8 s	1 mg/kg		
C[C@H]1C[C@@H]2CN(C(=O)c3ccccc3)CCN2C1=O (relative stereo)	99.5 s	14.3 s	85.2 s	1 mg/kg		
C[C@H]1C[C@@H]2CN(C(=O)c3ccc(F)cc3)CCN2C1=O (relative stereo)	107.4 s	21.8 s	85.6 s	0.1 mg/kg		
C[C@@H]1C[C@@H]2CN(S(=O)(=O)c3ccc(F)cc3)CCN2C1=O (relative stereo)	118.4 s	21.9 s	96.5 s	0.1 mg/kg		
C[C@H]1C[C@@H]2CN(S(=O)(=O)c3ccccc3)CCN2C1=O (relative stereo)	91.3 s	18.3 s	73 s	10 mg/kg		
C[C@H]1C[C@@H]2CN(S(=O)(=O)c3ccc(F)cc3)CCN2C1=O (relative stereo)	94.9 s	16.9 s	78 s	0.1 mg/kg		
C[C@@H]1C[C@@H]2CN(S(=O)(=O)c3ccccc3)CCN2C1=O (relative stereo)	94.8 s	13.6 s	78.5 s	1 mg/kg		
C[C@@H]1C[C@@H]2CN(C(=O)c3ccc(F)cc3)CCN2C1=O (relative stereo)	104 s	24 s	80 s	0.1 mg/kg		
CN1[C@@H]2C[C@@H](OC(=O)[C@H](CO)c3ccccc3)C[C@H]1[C@@H]1O[C@@H]12 [SCOPOLAMINE]	44.5 s		27.9 s		1.5 mg/kg	
